Consider 54 compounds from ChEMBL document CHEMBL1135716, “A three-dimensional quantitative structure-activity relationship study of heparin-binding epidermal growth factor shedding inhibitors using comparative molecular field analysis” (J Med Chem, 2002).

A short description of this test: Heparin-binding epidermal growth factor (HB-EGF) shedding inhibition. In short, it runs like this:
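Cell-based shedding assay using HT-1080 fibrosarcoma transfectants that express human placental alkaline phosphatase-tagged HB-EGF. Cells were grown 24 h at 2×10^5/well in MEM with 10% FCS, washed, and preincubated 30 min with compound in MEM containing 1% DMSO. They were then stimulated with 60 nM TPA for 60 min. Supernatant was heated 10 min at 65 °C, then given p-nitrophenyl phosphate substrate (pH 9.8) for 2 h, and A405 was read. IC50 was taken from a concentration series.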

By IC50 is commonly meant the concentration at which inhibition is half-maximal. A high value points to a need for much substance. Take `O=C(NO)[C@H]1Cc2ccccc2CN1S(=O)(=O)c1ccccc1`: the IC50 stood at 42 nM.

With `COc1ccc(S(=O)(=O)N2Cc3cc(N(CC(=O)O)CC(=O)O)ccc3C[C@@H]2C(=O)NO)cc1`, the IC50 was 360 nM.

On to `O=C(NO)[C@H]1Cc2cc(O)c(O)cc2CN1S(=O)(=O)c1ccc(Oc2cnccn2)cc1`, for which the IC50 came to 820 nM.

Take `CSCCCOc1ccc(S(=O)(=O)N2Cc3nccnc3C[C@@H]2C(=O)NO)cc1`: the IC50 is 100 nM.

`Cc1ccccc1S(=O)(=O)N1Cc2nccnc2C[C@@H]1C(=O)NO` had an IC50 of 12000 nM.

As to `Nc1ccc(Oc2ccc(S(=O)(=O)N3Cc4nccnc4C[C@@H]3C(=O)NO)cc2)cc1`, the IC50 was found to be 1000 nM.

As to `CC(C)COCCCOc1ccc(S(=O)(=O)N2Cc3nccnc3C[C@@H]2C(=O)NO)cc1`, the IC50 was 560 nM.

Take `O=C(NO)[C@H]1Cc2nccnc2CN1S(=O)(=O)c1ccc(C(F)(F)F)cc1`: the IC50 stood at 40000 nM.

In the case of `O=C(NO)[C@H]1Cc2nccnc2CN1S(=O)(=O)c1ccc(Oc2cnccn2)cc1`, the IC50 came to 110 nM.

`CCCCOc1ccc(S(=O)(=O)N2Cc3ccccc3C[C@@H]2C(=O)NO)cc1` displayed an IC50 of 420 nM.

With `O=C(O)c1ccc(S(=O)(=O)N2Cc3nccnc3C[C@@H]2C(=O)NO)cc1`, the IC50 came out at 70000 nM. This IC50 is about 170-fold higher than that of the compound before.

`C#Cc1ccc(S(=O)(=O)N2Cc3nccnc3C[C@@H]2C(=O)NO)cc1` showed an IC50 of 130 nM. Compared with the last compound, the IC50 is about 540-fold lower.

For `O=C(NO)[C@H]1Cc2nccnc2CN1S(=O)(=O)c1ccc(Oc2ccc(Oc3ccccc3)cc2)cc1`, the IC50 stood at 6100 nM.

The compound `O=C(NO)[C@H]1Cc2nccnc2CN1S(=O)(=O)c1cccs1` had an IC50 of 960 nM.

As for `CCCCCC(=O)Nc1ccc(S(=O)(=O)N2Cc3nccnc3C[C@@H]2C(=O)NO)cc1`, the IC50 was found to be 7700 nM.

As for `CS(=O)(=O)CCCOc1ccc(S(=O)(=O)N2Cc3nccnc3C[C@@H]2C(=O)NO)cc1`, the IC50 came to 1800 nM.

Turning to `CCOCCCOc1ccc(S(=O)(=O)N2Cc3cc(O)c(O)cc3C[C@@H]2C(=O)NO)cc1`, the IC50 came to 210 nM.

`NS(=O)(=O)c1ccc(-c2ccc(S(=O)(=O)N3Cc4ccccc4C[C@@H]3C(=O)NO)cc2)cc1`: the IC50 was determined as 20000 nM.

Compound `C=Cc1ccc(S(=O)(=O)N2Cc3nccnc3C[C@@H]2C(=O)NO)cc1` registered an IC50 of 1100 nM. This IC50 is about 18-fold lower than that of the compound before.

On to `Cc1ccc(S(=O)(=O)N2Cc3ccccc3C[C@@H]2C(=O)NO)cc1`, for which the IC50 was 830 nM.

As to `COc1ccc(S(=O)(=O)N2Cc3cc(NC(=O)CN)ccc3C[C@@H]2C(=O)NO)cc1`, the IC50 was 280 nM. This IC50 is about 3-fold lower than that of the compound before.

For `COCCc1ccc(S(=O)(=O)N2Cc3nccnc3C[C@@H]2C(=O)NO)s1`, the IC50 is 3000 nM.

On to `O=C(NO)[C@H]1Cc2nccnc2CN1S(=O)(=O)c1ccc(OCCCc2ccccc2)cc1`, for which the IC50 is 630 nM. This IC50 lies about 4.8-fold lower than the previous one.

Consider `O=C(NO)[C@H]1Cc2nccnc2CN1S(=O)(=O)c1ccc(Oc2ccncc2)cc1`, for which the IC50 was found to be 340 nM.

As to `COCCCOc1ccc(S(=O)(=O)N2Cc3cc(N)ccc3C[C@@H]2C(=O)NO)cc1`, the IC50 was 39 nM.

On to `O=C(NO)[C@H]1Cc2nccnc2CN1S(=O)(=O)c1cccnc1`, for which the IC50 is 6900 nM.

For the compound `CCCOc1ccc(S(=O)(=O)N2Cc3cc(O)c(O)cc3C[C@@H]2C(=O)NO)cc1`, the IC50 was 630 nM.

In turn, `O=C(NO)[C@H]1Cc2cc(O)c(O)cc2CN1S(=O)(=O)c1ccc(OCCCc2ccccc2)cc1` came in with an IC50 of 990 nM.

Consider `O=C(NO)[C@H]1Cc2nccnc2CN1S(=O)(=O)c1ccc([N+](=O)[O-])cc1`, for which the IC50 came to 70000 nM.

In the case of `Nc1ccc2c(c1)CN(S(=O)(=O)c1ccc(Oc3ncccn3)cc1)[C@@H](C(=O)NO)C2`, the IC50 turned out to be 4500 nM.

`CCOC(=O)COc1ccc(S(=O)(=O)N2Cc3nccnc3C[C@@H]2C(=O)NO)cc1` had an IC50 of 1000 nM.

`O=C(NO)[C@H]1Cc2cc(O)c(O)cc2CN1S(=O)(=O)c1ccc(-c2ccccc2)cc1` yielded an IC50 of 1290 nM.

In the case of `O=C(NO)[C@H]1Cc2ccccc2CN1S(=O)(=O)c1cccs1`, the IC50 amounted to 340 nM.

Regarding `O=C(NO)[C@H]1Cc2nccnc2CN1S(=O)(=O)c1ccc(OCCCBr)cc1`, the IC50 was 600 nM.

Regarding `Nc1ccc2c(c1)CN(S(=O)(=O)c1ccc(Oc3ccccc3)cc1)[C@@H](C(=O)NO)C2`, the IC50 is 490 nM.

Compound `COc1ccc(S(=O)(=O)N2Cc3nccnc3C[C@@H]2C(=O)NO)cc1` had an IC50 of 350 nM.

In turn, `COc1ccc(S(=O)(=O)N2Cc3cc(O)c(O)cc3C[C@@H]2C(=O)NO)cc1` registered an IC50 of 730 nM. Against the preceding compound, the IC50 is about 2.1-fold higher.

As for `CCOC(=O)CCCOc1ccc(S(=O)(=O)N2Cc3nccnc3C[C@@H]2C(=O)NO)cc1`, the half-maximal inhibitory concentration (IC50) was 1100 nM. Compared with the last compound, the IC50 is about 1.5-fold higher.

In turn, `Cc1ccc(S(=O)(=O)N2Cc3cc(O)c(O)cc3C[C@@H]2C(=O)NO)s1` returned an IC50 of 5400 nM.

`CCCOc1ccc(S(=O)(=O)N2Cc3nccnc3C[C@@H]2C(=O)NO)cc1` returned an IC50 of 1000 nM.

Consider `CCCCCCS(=O)(=O)N1Cc2nccnc2C[C@@H]1C(=O)NO`, for which the IC50 turned out to be 4400 nM.

Consider `O=C(NO)[C@H]1Cc2cc(O)c(O)cc2CN1S(=O)(=O)c1cccs1`, for which the IC50 turned out to be 160 nM.

`COc1ccc(CCS(=O)(=O)N2Cc3nccnc3C[C@@H]2C(=O)NO)cc1` gave a half-inhibitory concentration (IC50) of 6700 nM.

With `CCCCOCCCOc1ccc(S(=O)(=O)N2Cc3nccnc3C[C@@H]2C(=O)NO)cc1`, the IC50 turned out to be 260 nM.

For the compound `Nc1ccc(S(=O)(=O)N2Cc3nccnc3C[C@@H]2C(=O)NO)cc1`, the IC50 amounted to 1800 nM.

As to `CC(C)c1ccc(S(=O)(=O)N2Cc3ccccc3C[C@@H]2C(=O)NO)cc1`, the IC50 came out at 5500 nM.

With `Nc1cccc(S(=O)(=O)N2Cc3ccccc3C[C@@H]2C(=O)NO)c1`, the IC50 is 1100 nM.

In turn, `Cc1ccc(S(=O)(=O)N2Cc3nccnc3C[C@@H]2C(=O)NO)cc1` gave an IC50 of 2700 nM.

In turn, `COc1ccc(S(=O)(=O)N2Cc3ccccc3C[C@@H]2C(=O)NO)cc1` returned an IC50 of 280 nM.

In turn, `O=C(NO)[C@H]1Cc2nccnc2CN1S(=O)(=O)c1ccc(-c2ccccc2)cc1` came in with an IC50 of 1500 nM.

In turn, `CN(C)CCCOc1ccc(S(=O)(=O)N2Cc3nccnc3C[C@@H]2C(=O)NO)cc1` registered an IC50 of 18000 nM.

Take `O=C(NO)[C@H]1Cc2nccnc2CN1S(=O)(=O)c1ccc(OCCO)cc1`: the IC50 was found to be 1500 nM.

The compound `COc1ccc(S(=O)(=O)N2Cc3cc(NC(=O)[C@H](N)Cc4ccccc4)ccc3C[C@@H]2C(=O)NO)cc1` returned an IC50 of 570 nM.

As to `COc1ccc(S(=O)(=O)N2Cc3cc(N)ccc3C[C@@H]2C(=O)NO)cc1`, the IC50 stood at 190 nM.
